The record followed here is ChEMBL document CHEMBL1145310, “Isothiazolopyrimidines and isoxazolopyrimidines as novel multi-targeted inhibitors of receptor tyrosine kinases” (Bioorg Med Chem Lett, 2006).

pIC50: −log10 of the molar value.

In data set [1] the target is Vascular endothelial growth factor receptor 1 (Homo sapiens, UniProt P17948). Nature of the data set: Inhibition of FLT1.
Data set [2] is described as follows: Oral bioavailability in mouse at 10 mg/kg, po. The following applies: in vivo.
Data set [3] is described as follows: Clearance in mouse at 3 mg/kg, iv. Also noted: dose 3 mg/kg, route intravenous. The following applies: in vivo. It counts as ADME, organism-based.
The next data set has as its target Angiopoietin-1 receptor (Homo sapiens, UniProt Q02763). Nature of the data set: Inhibition of TIE2. The essentials:
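Kinase enzymatic assays run separately for each target. Each IC50 came from seven inhibitor concentrations, with every assay point determined in duplicate.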

Data set [4] is described as follows: Half life in mouse at 3 mg/kg, iv. It is filed as ADME, organism-based. Also noted: dose 3 mg/kg, route intravenous. The following applies: in vivo. In outline: (§1)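 Mouse pharmacokinetics: single intravenous dose of 3 mg/kg and single oral dose of 10 mg/kg. Half-life, volume of distribution at steady state, clearance, oral bioavailability and oral AUC were determined.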

Data set [5] concerns the target Mast/stem cell growth factor receptor Kit (Homo sapiens, UniProt P10721). Briefly: Inhibition of CKIT.
The nature of data set [6]: Volume of distribution in mouse at 3 mg/kg, iv. It is filed as ADME, organism-based. The following applies: in vivo, read-out: Vdss. Also noted: dose 3 mg/kg, route intravenous.
Data set [7] can be described thus: AUC in mouse at 10 mg/kg, po. It is filed as ADME, organism-based. Details: dose 10 mg/kg, route oral. The settings on record: plasma. In outline:
as §1

The target in data set [8] is Vascular endothelial growth factor receptor 3 (Homo sapiens, UniProt P35916). Briefly: Inhibition of FLT4.
Data set [9] concerns the target Vascular endothelial growth factor receptor 2 (Homo sapiens, UniProt P35968). Nature of the data set: Inhibition of KDR.

The term pIC50 denotes the IC50 on a negative log10 scale, so that one unit is a factor of ten. High values mean a low IC50, low ones a high IC50. A word on the bioavailability: it is the share of a dose that reaches the circulation, judged against a reference dose that is usually intravenous. A higher bioavailability goes with much systemic uptake. The term clearance denotes the volume of plasma or blood freed of the substance per unit of time. Lower therefore signals inefficient removal. The term half-life denotes the time in which the quantity being followed falls by half. In general, AUC refers to concentration integrated over time. Low values mean low exposure, high ones high exposure.

Chain of Vascular endothelial growth factor receptor 1 (P17948 whole entry): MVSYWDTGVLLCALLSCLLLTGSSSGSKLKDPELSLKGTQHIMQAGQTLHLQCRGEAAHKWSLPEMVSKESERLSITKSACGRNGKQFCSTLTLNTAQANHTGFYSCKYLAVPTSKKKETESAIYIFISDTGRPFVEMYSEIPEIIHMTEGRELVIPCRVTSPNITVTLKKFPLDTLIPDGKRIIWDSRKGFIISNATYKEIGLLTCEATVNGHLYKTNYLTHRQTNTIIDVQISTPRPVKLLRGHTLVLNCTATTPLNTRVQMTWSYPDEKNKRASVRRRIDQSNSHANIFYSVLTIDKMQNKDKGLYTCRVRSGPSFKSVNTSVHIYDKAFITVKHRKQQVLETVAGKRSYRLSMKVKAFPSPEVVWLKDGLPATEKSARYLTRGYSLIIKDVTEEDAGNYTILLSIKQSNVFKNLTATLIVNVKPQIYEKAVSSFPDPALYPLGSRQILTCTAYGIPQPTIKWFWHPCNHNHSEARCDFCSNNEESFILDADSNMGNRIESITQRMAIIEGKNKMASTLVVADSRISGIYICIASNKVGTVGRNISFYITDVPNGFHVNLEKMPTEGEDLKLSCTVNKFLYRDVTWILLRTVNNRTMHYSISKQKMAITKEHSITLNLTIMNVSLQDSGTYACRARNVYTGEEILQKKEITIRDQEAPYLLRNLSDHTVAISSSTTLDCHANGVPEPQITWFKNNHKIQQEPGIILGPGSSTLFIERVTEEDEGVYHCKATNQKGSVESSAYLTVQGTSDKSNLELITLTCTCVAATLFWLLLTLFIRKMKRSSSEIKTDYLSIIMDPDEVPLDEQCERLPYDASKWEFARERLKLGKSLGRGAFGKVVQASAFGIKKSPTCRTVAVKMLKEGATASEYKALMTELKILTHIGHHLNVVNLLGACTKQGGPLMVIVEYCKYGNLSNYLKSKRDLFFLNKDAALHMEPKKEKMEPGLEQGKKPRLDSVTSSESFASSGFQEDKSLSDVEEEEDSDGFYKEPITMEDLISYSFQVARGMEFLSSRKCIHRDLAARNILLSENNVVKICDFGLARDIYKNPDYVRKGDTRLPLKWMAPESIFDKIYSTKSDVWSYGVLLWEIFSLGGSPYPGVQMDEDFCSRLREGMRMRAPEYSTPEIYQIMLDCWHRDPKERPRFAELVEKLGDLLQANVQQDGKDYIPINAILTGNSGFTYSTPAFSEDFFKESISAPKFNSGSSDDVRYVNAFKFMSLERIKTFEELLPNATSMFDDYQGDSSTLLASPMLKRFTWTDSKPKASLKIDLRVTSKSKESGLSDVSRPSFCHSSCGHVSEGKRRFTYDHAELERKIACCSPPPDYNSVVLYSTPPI
Chain of Mast/stem cell growth factor receptor Kit (P10721 whole entry): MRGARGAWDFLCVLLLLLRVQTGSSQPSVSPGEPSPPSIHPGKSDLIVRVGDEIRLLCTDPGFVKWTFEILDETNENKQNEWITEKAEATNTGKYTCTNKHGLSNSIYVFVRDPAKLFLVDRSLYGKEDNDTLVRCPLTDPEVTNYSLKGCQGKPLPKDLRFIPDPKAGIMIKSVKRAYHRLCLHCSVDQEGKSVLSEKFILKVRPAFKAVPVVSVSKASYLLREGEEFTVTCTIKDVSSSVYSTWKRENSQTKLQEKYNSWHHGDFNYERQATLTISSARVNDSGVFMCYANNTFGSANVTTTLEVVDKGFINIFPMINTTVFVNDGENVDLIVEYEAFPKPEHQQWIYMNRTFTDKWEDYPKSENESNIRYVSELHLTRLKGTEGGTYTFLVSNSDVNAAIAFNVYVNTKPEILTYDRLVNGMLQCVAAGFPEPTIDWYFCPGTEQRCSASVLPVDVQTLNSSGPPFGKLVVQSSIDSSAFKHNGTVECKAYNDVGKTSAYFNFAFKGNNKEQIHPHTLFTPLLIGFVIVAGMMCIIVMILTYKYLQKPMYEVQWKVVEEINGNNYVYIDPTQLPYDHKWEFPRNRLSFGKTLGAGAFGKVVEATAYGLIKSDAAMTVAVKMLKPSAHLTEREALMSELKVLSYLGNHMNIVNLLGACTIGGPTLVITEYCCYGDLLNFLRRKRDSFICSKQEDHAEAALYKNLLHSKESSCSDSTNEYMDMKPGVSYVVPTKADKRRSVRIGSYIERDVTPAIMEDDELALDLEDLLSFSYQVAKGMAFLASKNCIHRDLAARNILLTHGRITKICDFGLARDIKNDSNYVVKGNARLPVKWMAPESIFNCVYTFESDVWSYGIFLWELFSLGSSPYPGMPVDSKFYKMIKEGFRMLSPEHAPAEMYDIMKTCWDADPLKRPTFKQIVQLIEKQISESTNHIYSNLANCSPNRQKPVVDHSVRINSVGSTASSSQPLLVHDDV
Chain of Angiopoietin-1 receptor (Q02763 whole entry): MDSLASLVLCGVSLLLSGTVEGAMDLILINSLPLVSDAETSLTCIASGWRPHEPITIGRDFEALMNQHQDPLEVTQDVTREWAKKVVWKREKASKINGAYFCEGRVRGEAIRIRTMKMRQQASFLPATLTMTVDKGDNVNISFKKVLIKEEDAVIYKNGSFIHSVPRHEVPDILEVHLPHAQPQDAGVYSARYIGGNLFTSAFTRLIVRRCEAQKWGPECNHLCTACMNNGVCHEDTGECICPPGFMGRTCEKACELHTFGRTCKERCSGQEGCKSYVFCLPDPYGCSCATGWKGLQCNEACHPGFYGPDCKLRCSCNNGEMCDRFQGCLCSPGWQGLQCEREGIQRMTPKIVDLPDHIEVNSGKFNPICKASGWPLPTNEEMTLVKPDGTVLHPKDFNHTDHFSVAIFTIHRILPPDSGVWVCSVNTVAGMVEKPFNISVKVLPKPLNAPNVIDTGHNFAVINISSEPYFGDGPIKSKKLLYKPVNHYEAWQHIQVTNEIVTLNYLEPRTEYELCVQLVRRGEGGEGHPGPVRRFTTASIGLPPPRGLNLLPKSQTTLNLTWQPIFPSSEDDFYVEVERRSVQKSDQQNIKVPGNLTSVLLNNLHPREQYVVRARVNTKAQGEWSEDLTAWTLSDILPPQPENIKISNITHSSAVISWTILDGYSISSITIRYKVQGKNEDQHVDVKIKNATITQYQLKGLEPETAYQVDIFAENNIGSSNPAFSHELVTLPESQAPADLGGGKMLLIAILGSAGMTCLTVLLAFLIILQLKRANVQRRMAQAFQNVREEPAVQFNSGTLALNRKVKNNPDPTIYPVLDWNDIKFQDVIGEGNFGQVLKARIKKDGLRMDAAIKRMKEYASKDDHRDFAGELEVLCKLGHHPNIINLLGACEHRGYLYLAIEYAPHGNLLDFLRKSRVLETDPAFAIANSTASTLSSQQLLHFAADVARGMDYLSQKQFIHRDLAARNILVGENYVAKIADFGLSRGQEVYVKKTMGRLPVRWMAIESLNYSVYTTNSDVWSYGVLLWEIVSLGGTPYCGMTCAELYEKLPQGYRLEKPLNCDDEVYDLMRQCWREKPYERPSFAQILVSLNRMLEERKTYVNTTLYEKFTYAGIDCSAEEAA
Chain of Vascular endothelial growth factor receptor 2 (P35968 whole entry): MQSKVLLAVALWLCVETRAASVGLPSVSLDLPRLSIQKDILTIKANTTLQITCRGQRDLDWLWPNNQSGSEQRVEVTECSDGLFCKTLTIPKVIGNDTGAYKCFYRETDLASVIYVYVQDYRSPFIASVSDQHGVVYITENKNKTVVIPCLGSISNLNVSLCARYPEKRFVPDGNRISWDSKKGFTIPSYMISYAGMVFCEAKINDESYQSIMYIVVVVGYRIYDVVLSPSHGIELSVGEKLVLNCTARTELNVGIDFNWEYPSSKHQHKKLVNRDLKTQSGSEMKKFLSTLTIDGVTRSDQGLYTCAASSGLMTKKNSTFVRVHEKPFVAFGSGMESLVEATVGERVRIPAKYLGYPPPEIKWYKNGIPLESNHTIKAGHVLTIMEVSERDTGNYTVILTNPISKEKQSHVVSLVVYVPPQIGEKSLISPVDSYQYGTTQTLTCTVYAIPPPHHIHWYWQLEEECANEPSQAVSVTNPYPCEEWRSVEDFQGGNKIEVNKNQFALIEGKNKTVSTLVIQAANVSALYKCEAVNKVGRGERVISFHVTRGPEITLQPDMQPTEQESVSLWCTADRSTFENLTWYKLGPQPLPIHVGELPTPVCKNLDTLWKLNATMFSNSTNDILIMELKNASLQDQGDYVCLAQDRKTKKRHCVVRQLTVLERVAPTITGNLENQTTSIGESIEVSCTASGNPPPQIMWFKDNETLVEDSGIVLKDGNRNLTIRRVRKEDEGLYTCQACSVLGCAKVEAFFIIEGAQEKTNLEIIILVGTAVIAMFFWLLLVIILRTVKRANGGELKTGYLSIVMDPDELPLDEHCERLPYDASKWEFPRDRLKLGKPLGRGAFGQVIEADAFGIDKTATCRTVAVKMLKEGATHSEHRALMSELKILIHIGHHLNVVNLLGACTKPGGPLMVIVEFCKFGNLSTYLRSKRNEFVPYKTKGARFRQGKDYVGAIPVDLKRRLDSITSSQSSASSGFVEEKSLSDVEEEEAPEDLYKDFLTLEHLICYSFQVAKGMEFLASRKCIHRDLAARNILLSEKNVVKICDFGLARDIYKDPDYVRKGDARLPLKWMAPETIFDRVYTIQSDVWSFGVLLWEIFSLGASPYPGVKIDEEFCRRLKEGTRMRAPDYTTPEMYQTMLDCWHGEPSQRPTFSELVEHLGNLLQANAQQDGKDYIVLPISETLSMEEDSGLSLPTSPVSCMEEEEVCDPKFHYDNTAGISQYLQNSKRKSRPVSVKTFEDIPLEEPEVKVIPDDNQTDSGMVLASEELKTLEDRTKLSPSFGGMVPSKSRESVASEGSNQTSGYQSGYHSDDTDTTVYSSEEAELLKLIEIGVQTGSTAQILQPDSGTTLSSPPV

Turning to `Cc1cccc(NC(=O)Nc2ccc(-c3nsc4ncnc(N)c34)cc2)c1`, the pIC50 is 7.10 in [1], 6.38 against Angiopoietin-1 receptor, 7.96 in data set [5] and 8.40 in data set [8]. In addition, in data set [2], the bioavailability turned out to be 56%. The compound further had a clearance in data set [3] of 26.7 mL/min/kg. In addition, the half-life in data set [4] was 36 min. Further, in [6], the Vd worked out at 1.36 L/kg. In data set [7], this compound showed an AUC of 9.1 µM·h.
`Nc1ncnc2snc(-c3ccc([N+](=O)[O-])cc3)c12` showed a pIC50 in data set [9] of less than 4.30.
Take `Cc1cccc(NC(=O)Nc2ccc(-c3csc4ncnc(N)c34)cc2)c1`: the bioavailability in data set [2] amounted to 65%. In [4], this compound gave a half-life of 42 min. Also, the exposure (AUC) in [7] was determined as 14 µM·h.
Turning to `Nc1ncnc2snc(-c3ccc(NC(=O)Nc4cccc(C(F)(F)F)c4)cc3)c12`, the pIC50 in data set [1] was 7.41; on Angiopoietin-1 receptor, 7.55; in [5], 7.74; in data set [8], more than 8.52.
In the case of `Nc1ncnc2snc(-c3ccc(NC(=O)Nc4cc(C(F)(F)F)ccc4F)cc3)c12`, the negative logarithm of the IC50 (pIC50) in data set [1] was 7.12; on Angiopoietin-1 receptor, 7.66; in data set [5], 7.55; in data set [8], 7.64.
Take `Cc1cc(C)c2oc(Nc3ccc(-c4noc5ncnc(N)c45)cc3)nc2c1`: the negative logarithm of the IC50 (pIC50) in data set [9] was less than 4.30.
Take `Cc1ccc(F)c(NC(=O)Nc2ccc(-c3nsc4ncnc(N)c34)cc2)c1`: in data set [2], the bioavailability stood at 48%. The compound also had a clearance in data set [3] of 75 mL/min/kg. In addition, at Angiopoietin-1 receptor, the negative-log IC50 (pIC50) is 7.72. This compound also gave a half-life in data set [4] of 12 min. For the same compound, the Vd in data set [6] worked out at 1.19 L/kg. Also, the AUC in [7] is 2.7 µM·h.
Compound `Nc1ncnc2onc(-c3ccc(NC(=O)c4ccccc4)cc3)c12` had a pIC50 in data set [9] of less than 4.30.
